From the RNAGym collection of RNA variant scans (doi:10.1126/science.aae0568) come the findings set out here.

This sample holds only a part of the variants without activity.

B1: tRNA (parent)
chain: GUUCCGUUGGCGUAAUGGUAACGCGUCUCCCUCCUAAGGAGAAGACUGCGGGUUCGAGUCCCGUACGGAACG

The variants in this data set derive from B1. Nature of the data set: yeast fitness relative to wild type (ratio to wild type); higher = fitter; tRNA-Arg(CCU), competitive growth, 37 C, YPD. In a few lines:
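The tRNA-Arg(CCU) gene variants were made by chemical synthesis with a 3% per-site mutation rate at 69 sites and inserted at the native genomic locus of Saccharomyces cerevisiae. After pooling, the strains were competed in YPD at 37°C for 24 hours in six parallel replicates. Gene amplicons from the start population and each end population were read by 100-nucleotide paired-end sequencing, and Darwinian fitness relative to wild type was taken from genotype frequency changes. Genotypes needed ≥ 100 starting reads, and estimates < 0.5 were set to 0.5.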
U8A C49U: the yeast fitness was 0.779.

For G9C A21C A57G, the yeast fitness was no more than 0.5.

In the case of U3A A14G G23C A65C, the yeast fitness is no more than 0.5.

C5U G9A A21G C55U: the yeast fitness is no more than 0.5.

G12A G25A A65U: the yeast fitness stood at 0.756.

As for A14G A15G, the yeast fitness worked out at 0.917.

As to U7C G9C U28C G41A, the yeast fitness is no more than 0.5.

Regarding G18C C33G C49G, the yeast fitness was no more than 0.5.

In the case of G10A A21G C22A C31A A40G C46G, the yeast fitness was no more than 0.5.

Consider G9A C55A, for which the yeast fitness is 0.707.

Turning to C29A A36G A45C G56A, the yeast fitness is no more than 0.5.

In the case of A36G G52C, the yeast fitness came to 0.674.

Regarding C22U C24U C60G, the yeast fitness is no more than 0.5.

Consider A45U G48A C55A A65C, for which the yeast fitness is no more than 0.5.

Take A45C G50A A65C: the yeast fitness was 0.634.

For C24G A57C U64A, the yeast fitness is no more than 0.5.

On to U28A A37G G41C, for which the yeast fitness was no more than 0.5.

Turning to C27G C34A C46G C55A, the yeast fitness was no more than 0.5.

As for G6A C22G U54G A69U, the yeast fitness was no more than 0.5.

For A21G C29G, the yeast fitness turned out to be 0.625.

With C33G A57U, the yeast fitness is no more than 0.5.

Take C30U A40C A42C G68U: the yeast fitness is no more than 0.5.

In the case of A15G U28G A42U G48A, the yeast fitness was no more than 0.5.

Regarding G10C C33U A40C, the yeast fitness was no more than 0.5.

Take A20C A37C A43G C61U: the yeast fitness is no more than 0.5.

As for U8C A45U, the yeast fitness was found to be 0.923.

Regarding A21U U28G U59G, the yeast fitness was 0.609.

As to U13C C27G A37U C60A, the yeast fitness is 0.727.

Regarding G23A A40C C55G, the yeast fitness was no more than 0.5.

Take C5U A20U U26A A65C G67C: the yeast fitness was no more than 0.5.

On to C4A U19A G44A U53C A70U, for which the yeast fitness is no more than 0.5.

For the variant A15C C34A C46U, the yeast fitness amounted to 0.614.

For the variant C22A A36U G68C, the yeast fitness was no more than 0.5.

Take A20U C34G A37G: the yeast fitness was no more than 0.5.

In the case of C24U A40U C55U U59A, the yeast fitness is 0.548.

On to C22U C24G, for which the yeast fitness worked out at 0.583.

Regarding U7C A14G G23A G25A A36U A43U, the yeast fitness is no more than 0.5.

For G10A C24A G56C, the yeast fitness is no more than 0.5.

Regarding A20G G25A C66U, the yeast fitness amounted to 0.682.

On to U3C A57G A69U, for which the yeast fitness stood at 0.599.

As to G12A C30A C46G, the yeast fitness was 0.649.

Turning to G10A A14G C29G, the yeast fitness is no more than 0.5.

Take A21U C46U C66A: the yeast fitness is no more than 0.5.

Consider A14G A40C U59G C60G, for which the yeast fitness is no more than 0.5.

Turning to C24U A43C A57C, the yeast fitness is no more than 0.5.

For the variant G12A A42C C55U, the yeast fitness was no more than 0.5.

With G9A A37C A43C, the yeast fitness was determined as 0.524.

Regarding U19G C22U C31U A40U A65C G68A, the yeast fitness is no more than 0.5.

Take G18C U19A U28G A40C C62G C66G: the yeast fitness is no more than 0.5.

As to C27U U47C A69U, the yeast fitness worked out at 0.838.

Regarding G18A A69U, the yeast fitness was 0.896.

As to U2C G9A U16C, the yeast fitness was 0.602.

Turning to U2C A14G G17A C46U C60A, the yeast fitness was no more than 0.5.

As to A15G U47G A69C, the yeast fitness is no more than 0.5.

Regarding C11A C31U C62A, the yeast fitness is no more than 0.5.

With U16C G58A, the yeast fitness turned out to be 0.87.

On to U8G G38A G67A A69U, for which the yeast fitness is no more than 0.5.

Consider G6U G44C G56C, for which the yeast fitness is no more than 0.5.

Consider C49A G63U U64C, for which the yeast fitness is no more than 0.5.

Turning to U35C A42C G52C, the yeast fitness was no more than 0.5.

U2A U16G C27G C49G G67U: the yeast fitness is no more than 0.5.

With C24G G48C C49U, the yeast fitness was no more than 0.5.

Take A37U G44A A70C: the yeast fitness turned out to be 0.614.

Regarding C22A U28C C30U G44A, the yeast fitness was no more than 0.5.

Regarding A20U U28C G44A C46U G48A C60G C62A C66G, the yeast fitness was determined as 0.578.

Consider G25A C30U, for which the yeast fitness is 1.

For the variant A14G G25C, the yeast fitness was found to be 0.976.

Consider C11U U16A U47C, for which the yeast fitness is 0.838.

For the variant C4A C66U A69C, the yeast fitness was determined as 0.585.

For the variant A14U C33G, the yeast fitness was no more than 0.5.

In the case of C29A G51C, the yeast fitness is no more than 0.5.

Take U16A G18C A36G G48C: the yeast fitness is no more than 0.5.

Regarding A14U A15G A21C, the yeast fitness was found to be 0.536.

Take G6A C30U A42C G48C: the yeast fitness is no more than 0.5.

Consider U35G G68C, for which the yeast fitness is 0.619.

Turning to C4U A37U A70C, the yeast fitness was 0.676.

With A14C G18A G44A C66G, the yeast fitness was found to be 0.56.

On to G9C A42U C61U U64A A69G, for which the yeast fitness is no more than 0.5.

As to G9C C30G U53C, the yeast fitness was no more than 0.5.

In the case of U13C G56A, the yeast fitness stood at 1.04.

A20G A36G A65G: the yeast fitness was 0.846.

As for G6C C27A, the yeast fitness worked out at 0.84.

With U3A G25A G58A, the yeast fitness amounted to 0.782.

As to C5U U7A U26A G39C, the yeast fitness was no more than 0.5.

For the variant U28G C55U G67C, the yeast fitness was no more than 0.5.

In the case of C5G A15U C24A, the yeast fitness was found to be 0.654.

For the variant C29G A40U, the yeast fitness stood at 0.555.

Consider C5U A14G C46G A65U, for which the yeast fitness is no more than 0.5.

Take C4G C33U A43C: the yeast fitness was no more than 0.5.

For the variant U7A G23A A43U, the yeast fitness is no more than 0.5.

As to C4G C11U C49U, the yeast fitness stood at 0.562.

As to C24G G25A A65G, the yeast fitness came to 0.609.

Regarding U16C G41C, the yeast fitness was determined as 0.867.

For the variant A14G C29G A43U C46U, the yeast fitness is no more than 0.5.

Regarding G6C U28C C46U A69G, the yeast fitness is no more than 0.5.

Take G23C U35G A42U: the yeast fitness is no more than 0.5.

A14G C49A C61U C62G: the yeast fitness is no more than 0.5.

As for C4U U19C C31A G41C, the yeast fitness is 0.53.

A14U A21G C34G A57U A69U: the yeast fitness is 0.655.

Consider A14G C49U U54C, for which the yeast fitness is no more than 0.5.

Consider G38A A40G, for which the yeast fitness came to 0.82.

For C4A A42G, the yeast fitness stood at 0.991.

Consider A15C U32C A36C A45C C60U, for which the yeast fitness is no more than 0.5.

Take C22U U64C: the yeast fitness is 0.977.

Consider C4A A14G G52C C66U, for which the yeast fitness is no more than 0.5.

Consider U19A A37U G41C G67A, for which the yeast fitness was no more than 0.5.

As to U26A A40U A69U, the yeast fitness stood at 0.699.

Take C11U C55A G56C G67C: the yeast fitness was no more than 0.5.

For G9A U16C U28G U59A, the yeast fitness was no more than 0.5.

On to G17A A42U A57U C61G, for which the yeast fitness was found to be 0.591.

As to C22U G52A C55A, the yeast fitness is 0.579.

For C24U U35C C66U, the yeast fitness was no more than 0.5.

Consider C22G A65G, for which the yeast fitness stood at 0.932.

Turning to C22U C24U C46U, the yeast fitness was 0.654.

On to U8C A14G A70U, for which the yeast fitness was found to be 0.59.

U3A A20G C24U C55G C61U: the yeast fitness was no more than 0.5.

Consider C33G G51A U53A G56A G67C, for which the yeast fitness was no more than 0.5.

With U32A C33A A43U C55U, the yeast fitness was no more than 0.5.

Turning to C11G A15C G41A C49G, the yeast fitness is no more than 0.5.

Regarding U3C G25C C62U G68A, the yeast fitness turned out to be 0.796.

Take C5G C29G G52A G67A: the yeast fitness is no more than 0.5.

For the variant A21C C29G U59C, the yeast fitness is no more than 0.5.

For C31U C60A A69U, the yeast fitness was determined as 0.506.

For the variant G39C G44C G50A, the yeast fitness was 0.566.

For C4G C29U G56A A65C A70C, the yeast fitness stood at 0.77.

For the variant G23A C60A, the yeast fitness is no more than 0.5.

In the case of C27U G44C C62U, the yeast fitness turned out to be 0.733.

For U26A C34U G50A A69U, the yeast fitness is no more than 0.5.

On to C49U U54A, for which the yeast fitness was determined as 0.736.

As to A57C U64A, the yeast fitness came out at 0.707.

Consider C29U A42U C66A, for which the yeast fitness came out at 0.567.

With A14U G18C U35G C49A C60G G68A, the yeast fitness is no more than 0.5.

With G6C G10A U16G C24U G50C C55U, the yeast fitness was no more than 0.5.

On to A15G A20G C27U C33U A37U G38C C60U C62A G63U, for which the yeast fitness was found to be 0.684.

For U8A C29A U47C, the yeast fitness was no more than 0.5.

As for A45U C46A C60G, the yeast fitness was determined as 0.521.

For U16C C55U G67A, the yeast fitness was 0.528.

For A14C A15G A42G A70U, the yeast fitness was found to be 0.569.

Consider G10C C22A C29G C49G, for which the yeast fitness is no more than 0.5.

Consider C4G C27G A65U G68U, for which the yeast fitness was found to be 0.562.

Turning to U8C U59A C66A, the yeast fitness is no more than 0.5.

With C27A C29A, the yeast fitness turned out to be 0.589.

In the case of U26A C60G, the yeast fitness turned out to be 0.691.

Turning to U13C C29A A37U C49A, the yeast fitness is no more than 0.5.

For A42U C62A, the yeast fitness amounted to 0.636.

Regarding C5A C24G U26A C29G A43U, the yeast fitness was no more than 0.5.

Take C5G U26A A36C: the yeast fitness was no more than 0.5.

In the case of A15C A45G G68A, the yeast fitness was no more than 0.5.

Turning to A40U C55U A65C, the yeast fitness was no more than 0.5.

In the case of U2G C60G, the yeast fitness was 0.592.

Take G12C A15G C24U A43G: the yeast fitness is 0.522.

For the variant G6A U8C A14C C61U, the yeast fitness is no more than 0.5.

For the variant C29A A45G, the yeast fitness was found to be 0.578.

G10A C31U C34A A40G U59A: the yeast fitness was 0.596.

Regarding U26C U28C A70G, the yeast fitness was 0.73.

Consider A14G C55U, for which the yeast fitness amounted to 0.553.

For U19C G52A, the yeast fitness stood at 0.78.

Take U35A G67C: the yeast fitness was determined as 0.657.

As for G10A C30U C34U A42G A69C A70G, the yeast fitness was no more than 0.5.

For the variant U2C A40G U59C, the yeast fitness was determined as 0.587.

In the case of C4G A14U C66U, the yeast fitness was no more than 0.5.

As to A15C G48C C66U G67C, the yeast fitness was no more than 0.5.

C34G G44U C49G C61U A69G: the yeast fitness was no more than 0.5.

As to C4G U28C G56U U59A, the yeast fitness worked out at 0.606.

Turning to U3A U8G C27A C61A G67A, the yeast fitness was no more than 0.5.

As to U8C U32C C46A C55A, the yeast fitness is 0.625.

In the case of U26C G56A, the yeast fitness stood at 0.895.
